Assay results from ChEMBL document CHEMBL3526048, “In vitro metabolism of rivoglitazone, a novel peroxisome proliferator-activated receptor γ agonist, in rat, monkey, and human liver microsomes and freshly isolated hepatocytes” (Drug Metab Dispos, 2011).

Key:
Assay type in all cases: ADME
Liver microsome = experiment: Drug metabolism in human liver microsomes assessed as formation of 2-mercapto-3-(4-((6-methoxy-1-methyl-1H-benzo[d]imidazol-2-yl)methoxy)phenyl)propanamide at 20 uM after 2 hrs by radio-HPLC/LC-MS/MS analysis in presence of NADPH-generating system and NADPH-generating system/SAM
Cytochrome P450 2C19 [1] = target: T1, Cytochrome P450 2C19 (Homo sapiens, UniProt P33261); experiment: Activity of human CYP2C19 expressed in microsomes isolated from baculovirus infected insect cell assessed as enzyme-mediated 5-hydroxy-5-(4-((6-methoxy-1-methyl-1H-benzo[d]imidazol-2-yl)methoxy)benzyl)thiazolidine-2,4-dione formation at 20 uM after 2 hrs by radio-HPLC/LC-MS/MS analysis in presence of NADPH-generating system and NADPH-generating system/SAM
T1 sequence (P33261 whole entry): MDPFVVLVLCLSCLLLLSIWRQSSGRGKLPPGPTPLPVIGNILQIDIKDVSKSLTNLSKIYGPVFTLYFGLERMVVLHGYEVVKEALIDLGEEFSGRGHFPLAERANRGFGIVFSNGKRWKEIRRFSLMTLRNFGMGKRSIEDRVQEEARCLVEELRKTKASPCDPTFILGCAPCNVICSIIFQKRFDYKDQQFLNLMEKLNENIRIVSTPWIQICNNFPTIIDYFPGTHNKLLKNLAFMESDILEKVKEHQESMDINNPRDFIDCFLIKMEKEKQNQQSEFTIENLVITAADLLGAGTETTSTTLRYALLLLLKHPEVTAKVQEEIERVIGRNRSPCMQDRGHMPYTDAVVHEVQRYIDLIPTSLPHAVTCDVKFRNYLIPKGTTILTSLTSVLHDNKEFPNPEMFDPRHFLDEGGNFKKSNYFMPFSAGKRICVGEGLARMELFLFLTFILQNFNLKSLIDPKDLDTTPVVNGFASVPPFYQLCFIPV
Method in brief: (§1)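 Baculovirus/insect-cell microsomes expressing single human CYPs, 1 mg/ml protein, with 50 mM potassium phosphate (pH 7.4) or 100 mM Tris-HCl (pH 7.5). NADPH-generating system: 2 mM NADP⁺, 20 mM glucose 6-phosphate, 2 units/ml G6PDH, 10 mM MgCl₂. [¹⁴C]rivoglitazone at 20 μM, 2 h at 37°C with shaking. Control used insect-cell control supersomes. Stopped with acetonitrile; supernatant concentrated under nitrogen; metabolites analysed by radio-HPLC, LC-MS and LC-MS/MS.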

Cytochrome P450 2D6 = Cytochrome P450 2D6 (Homo sapiens, UniProt P10635); experiment: Activity of human CYP2D6 expressed in microsomes isolated from baculovirus infected insect cell assessed as enzyme-mediated 3-(4-((6-methoxy-1-methyl-1H-benzo[d]imidazol-2-yl)methoxy)phenyl)-2-(methylsulfonyl)propanamide formation at 20 uM after 2 hrs by radio-HPLC/LC-MS/MS analysis in presence of NADPH-generating system/SAM
Cytochrome P450 2D6, sequence (P10635 whole entry): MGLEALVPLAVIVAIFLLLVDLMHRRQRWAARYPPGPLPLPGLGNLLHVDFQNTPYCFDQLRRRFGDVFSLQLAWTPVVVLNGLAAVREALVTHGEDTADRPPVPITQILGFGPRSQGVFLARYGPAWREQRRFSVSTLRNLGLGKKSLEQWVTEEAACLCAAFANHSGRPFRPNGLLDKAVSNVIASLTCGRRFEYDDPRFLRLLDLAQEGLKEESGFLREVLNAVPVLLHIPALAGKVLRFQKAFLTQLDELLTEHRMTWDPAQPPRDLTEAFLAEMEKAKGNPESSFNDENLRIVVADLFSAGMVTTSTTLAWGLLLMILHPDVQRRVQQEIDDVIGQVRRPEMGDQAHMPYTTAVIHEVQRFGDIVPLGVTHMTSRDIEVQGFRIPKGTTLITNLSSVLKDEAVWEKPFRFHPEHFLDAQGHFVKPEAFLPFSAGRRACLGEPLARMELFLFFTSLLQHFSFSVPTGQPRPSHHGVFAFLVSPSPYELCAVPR

Cytochrome P450 3A4 = Cytochrome P450 3A4 (Homo sapiens, UniProt P08684); experiment: (§2) Activity of human CYP3A4 expressed in microsomes isolated from baculovirus infected insect cell assessed as enzyme-mediated 5-(4-((6-hydroxy-1-methyl-1H-benzo[d]imidazol-2-yl)methoxy)benzyl)thiazolidine-2,4-dione formation at 20 uM after 2 hrs by radio-HPLC/LC-MS/MS analysis in presence of NADPH-generating system and NADPH-generating system/SAM
Cytochrome P450 3A4, sequence (P08684 whole entry): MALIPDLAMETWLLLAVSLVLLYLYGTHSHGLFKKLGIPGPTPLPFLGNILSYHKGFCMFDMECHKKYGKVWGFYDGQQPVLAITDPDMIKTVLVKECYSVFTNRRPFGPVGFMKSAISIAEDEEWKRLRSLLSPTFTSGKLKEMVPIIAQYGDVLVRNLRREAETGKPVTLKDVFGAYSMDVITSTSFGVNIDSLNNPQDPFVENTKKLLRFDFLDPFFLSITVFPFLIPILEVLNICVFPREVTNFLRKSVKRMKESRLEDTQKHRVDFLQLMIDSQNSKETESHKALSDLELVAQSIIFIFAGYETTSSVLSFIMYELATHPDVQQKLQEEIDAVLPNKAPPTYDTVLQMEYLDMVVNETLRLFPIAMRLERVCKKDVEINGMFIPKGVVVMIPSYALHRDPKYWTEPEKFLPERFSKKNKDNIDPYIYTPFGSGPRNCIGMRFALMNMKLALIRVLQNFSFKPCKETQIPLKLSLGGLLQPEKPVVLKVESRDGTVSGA

[2] = target: T2, UDP-glucuronosyltransferase 2B7 (Homo sapiens, UniProt P16662); experiment: as §2, with “human UGT2B7” for “human CYP3A4”, “after 4” for “after 2”, “NADPH-generating” for “NADPH-generating system and NADPH-generating”
T2 sequence (P16662 whole entry): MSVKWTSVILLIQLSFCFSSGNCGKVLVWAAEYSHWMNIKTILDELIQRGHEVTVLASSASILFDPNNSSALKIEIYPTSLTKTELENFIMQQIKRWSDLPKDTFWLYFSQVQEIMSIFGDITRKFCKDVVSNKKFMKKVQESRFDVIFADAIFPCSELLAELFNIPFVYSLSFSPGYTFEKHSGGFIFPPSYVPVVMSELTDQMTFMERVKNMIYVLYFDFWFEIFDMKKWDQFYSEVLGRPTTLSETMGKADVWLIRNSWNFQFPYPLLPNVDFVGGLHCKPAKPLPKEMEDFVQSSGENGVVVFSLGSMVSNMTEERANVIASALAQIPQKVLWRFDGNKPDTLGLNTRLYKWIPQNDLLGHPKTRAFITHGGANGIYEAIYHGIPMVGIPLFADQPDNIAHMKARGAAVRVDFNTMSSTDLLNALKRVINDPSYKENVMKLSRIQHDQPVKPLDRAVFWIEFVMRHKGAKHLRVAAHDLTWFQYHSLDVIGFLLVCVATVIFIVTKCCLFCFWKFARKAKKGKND

[3] = target: T3, UDP-glucuronosyltransferase 1A4 (Homo sapiens, UniProt P22310); experiment: Activity of human UGT1A4 expressed in microsomes isolated from baculovirus infected insect cell assessed as enzyme-mediated (2S,3S,4S,5R,6R)-3,4,5-trihydroxy-6-(5-(4-((6-methoxy-1-methyl-1H-benzo[d]imidazol-2-yl)methoxy)benzyl)-2,4-dioxothiazolidin-3-yl)tetrahydro-2H-pyran-2-carboxylic acid formation at 20 uM after 4 hrs by radio-HPLC/LC-MS/MS analysis in presence of UDPGA
T3 sequence (P22310 whole entry): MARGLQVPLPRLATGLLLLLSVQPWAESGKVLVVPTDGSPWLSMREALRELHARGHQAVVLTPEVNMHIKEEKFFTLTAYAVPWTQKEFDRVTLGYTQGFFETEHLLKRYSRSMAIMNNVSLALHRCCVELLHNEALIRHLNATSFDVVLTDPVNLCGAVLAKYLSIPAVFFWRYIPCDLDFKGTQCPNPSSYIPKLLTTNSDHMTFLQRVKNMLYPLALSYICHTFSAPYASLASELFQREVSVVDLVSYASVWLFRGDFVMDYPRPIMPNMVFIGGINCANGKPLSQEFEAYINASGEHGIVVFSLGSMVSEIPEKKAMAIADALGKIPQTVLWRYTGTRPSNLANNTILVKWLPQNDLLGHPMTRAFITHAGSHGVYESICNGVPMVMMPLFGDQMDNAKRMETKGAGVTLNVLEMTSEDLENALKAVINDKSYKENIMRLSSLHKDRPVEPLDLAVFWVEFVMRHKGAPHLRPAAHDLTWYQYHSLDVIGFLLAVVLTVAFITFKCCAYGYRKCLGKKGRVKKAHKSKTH

Cytochrome P450 2C19 [4] = target: T1, Cytochrome P450 2C19; experiment: (§3) Activity of human CYP2C19 expressed in microsomes isolated from baculovirus infected insect cell assessed as enzyme-mediated 2-hydroxy-3-(4-((6-methoxy-1-methyl-1H-benzo[d]imidazol-2-yl)methoxy)phenyl)propanamide formation at 20 uM after 2 hrs by radio-HPLC/LC-MS/MS analysis in presence of NADPH-generating system and NADPH-generating system/SAM; method in brief: as §1
Cytochrome P450 3A5 = Cytochrome P450 3A5 (Homo sapiens, UniProt P20815); experiment: as §3, with “CYP3A5” for “CYP2C19”
Cytochrome P450 3A5, sequence (P20815 whole entry): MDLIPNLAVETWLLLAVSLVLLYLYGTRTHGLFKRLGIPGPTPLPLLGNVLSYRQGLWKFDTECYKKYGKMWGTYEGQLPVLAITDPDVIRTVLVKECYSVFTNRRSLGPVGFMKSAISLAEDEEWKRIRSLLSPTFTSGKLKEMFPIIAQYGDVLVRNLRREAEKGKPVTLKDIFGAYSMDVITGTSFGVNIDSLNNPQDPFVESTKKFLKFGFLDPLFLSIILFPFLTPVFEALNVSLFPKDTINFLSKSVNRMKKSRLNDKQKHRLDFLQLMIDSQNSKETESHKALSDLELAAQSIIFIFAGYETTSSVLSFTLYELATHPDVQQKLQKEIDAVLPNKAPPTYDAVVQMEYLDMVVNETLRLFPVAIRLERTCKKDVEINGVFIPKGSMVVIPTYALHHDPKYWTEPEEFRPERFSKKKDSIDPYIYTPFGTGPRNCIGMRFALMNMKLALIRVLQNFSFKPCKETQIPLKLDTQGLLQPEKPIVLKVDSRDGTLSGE
Method in brief: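 cDNA-expressed human CYP3A5 in baculovirus-insect-cell microsomes (1 mg/ml protein) was incubated with [¹⁴C]rivoglitazone (20 μM) in 50 mM potassium phosphate (pH 7.4) or 100 mM Tris-HCl (pH 7.5). NADPH-generating system: 2 mM NADP⁺, 20 mM glucose 6-phosphate, 2 units/ml G6PDH, 10 mM MgCl₂. Incubation ran 2 h at 37°C with shaking; insect-cell control supersomes served as control. Acetonitrile stop, supernatant concentrated, then radio-HPLC, LC-MS and LC-MS/MS.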

Drug metabolism (Liver microsome): metabolite_detected
Drug metabolism (Cytochrome P450 2C19 [1]): metabolite_detected
Drug metabolism (Cytochrome P450 2D6): metabolite_not_detected
Drug metabolism (Cytochrome P450 3A4): metabolite_detected
Drug metabolism [2]: metabolite_not_detected
Drug metabolism [3]: metabolite_not_detected
Drug metabolism (Cytochrome P450 2C19 [4]): metabolite_detected
Drug metabolism (Cytochrome P450 3A5): metabolite_detected
Structure (SMILES): COc1ccc2nc(COc3ccc(C[14CH]4SC(=O)NC4=O)cc3)n(C)c2c1.Cl (racemic)
